NPY2 pot ag = human NPY-Y2 potentiation or agonism, primary screen; P49146; cells expressing NPY-Y2, potentiator/agonist read-out; activation, % at 3.6 µM; AID 1359; 220,000 compounds, 0.45% hits; in the data active = activation above about 27%;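 also: cells stimulated with NPY near EC25 plus isoproterenol at EC100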
NPY1 pot ag = potentiates or activates human NPY-Y1 receptor; P25929; NPY-Y1 expressing cells, potentiator/agonist activation; activation, % at 3.6 µM; 220,000 compounds, 0.37% hits; in the data active = activation above about 33%, passing the limit was not always enough;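 also: cells stimulated with NPY at EC10 then isoproterenol at EC100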
Target sequence (P25929 whole entry, looked up): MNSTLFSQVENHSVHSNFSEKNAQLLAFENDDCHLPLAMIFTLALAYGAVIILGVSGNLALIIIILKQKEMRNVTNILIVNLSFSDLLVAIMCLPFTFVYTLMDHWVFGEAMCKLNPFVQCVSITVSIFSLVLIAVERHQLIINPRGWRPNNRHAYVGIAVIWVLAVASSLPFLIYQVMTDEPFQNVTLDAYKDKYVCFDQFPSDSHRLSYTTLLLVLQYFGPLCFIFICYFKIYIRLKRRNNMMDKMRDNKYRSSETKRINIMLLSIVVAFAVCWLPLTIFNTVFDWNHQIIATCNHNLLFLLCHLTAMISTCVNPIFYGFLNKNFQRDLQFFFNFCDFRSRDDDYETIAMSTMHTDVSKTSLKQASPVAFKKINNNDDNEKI
NPY Y2 blocker = NPY-Y2 (human) receptor antagonism | P49146 | NPY-Y2 expressing cells, antagonist mode | inhibition, % at 2.7 µM | 140,000 compounds, 0.99% hits
NPY Y1 blocker = antagonists of human neuropeptide Y receptor Y1. 200,000 compounds, 1% hits. P25929. HEK293-CNG Y1 cells, membrane potential fluorescence; NPY at EC95, then isoproterenol. AID 1040. inhibition, % at 3.6 µM;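 active = inhibition above the campaign mean inhibition of all tested compounds plus 3 SD, cut at about 20% in these data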
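Material: HEK293 Y1/CNG channel cell line; also added: NPY (25 nM), isoproterenol (1 µM), Ro 20-1724 (25 µM); doses: one concentration, 3.6 µM, in 0.4% DMSO; schedule: compound incubation 1 h at room temperature, readout 45 min post-stimulation; technique: membrane potential fluorescence; measure: fluorescence ratio normalized to % inhibition between controls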
NPY1 antag conf = confirmation of human neuropeptide Y receptor Y1 antagonists. shares compounds with NPY Y1 blocker. HEK293-CNG NPY-Y1, membrane potential fluorescence, cAMP; NPY challenge against isoproterenol-raised cAMP. inhibition, % at 3.6 µM. 1,200 compounds, 21% hits. AID 1254; in the data active = inhibition above about 20%
NPY-Y2 antag ct = counter-screen for NPY-Y1 antagonists: human NPY-Y2 antagonism; shares compounds with NPY Y1 blocker; HEK293 NPY-Y2 CNG membrane potential fluorescence; cells given NPY, then isoproterenol; inhibition, % at 3.6 µM; 1,200 compounds, 28% hits; AID 1255
NPY-Y1 pot conf = confirmation of human NPY-Y1 receptor potentiators or agonists. shares compounds with NPY1 pot ag. 280 compounds, 20% hits. activation, % at 3.6 µM. cell-based NPY-Y1 potentiator/agonist assay; in the data active = activation above about 45%;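 also: cells challenged with NPY at its EC10 plus isoproterenol stimulus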
NPY-Y2 counter = potentiates or activates NPY-Y2, counter-screen for NPY-Y1 hits. shares compounds with NPY1 pot ag. HEK293-CNG cells, membrane-potential fluorescence (FLIPR), 1536-well. activation, % at 3.6 µM. 280 compounds, 20% hits. AID 1649; in the data active = activation above about 33%
NPY-Y1 ag = counter-screen for NPY-Y1 potentiators: agonists of human NPY-Y1. shares compounds with NPY1 pot ag. HEK293 Y1-CNGC, membrane potential fluorescence, agonist mode. activation, % at 3.6 µM. 280 compounds, 50% hits;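 active = percent activation above the mean of DMSO-only control wells plus 3 SD of those wells, cut at about 18% in these data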;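 also: cells challenged with isoproterenol plus Ro 20-1724 with no NPY in test wells; Y1 agonism lowers isoproterenol-driven cAMP and reduces probe fluorescence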
NPY-Y2 ag = activates human NPY-Y2, counter-screen for NPY-Y1 hits; shares compounds with NPY1 pot ag; HEK293 Y2-CNGC, membrane potential fluorescence, agonist mode; activation, % at 3.6 µM; 280 compounds, 67% hits; AID 1698;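 active = activation above the solvent-only control wells' mean plus 3 SD, cut at about 11% in these data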;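 also: agonism lowers cAMP so well fluorescence drops in active wells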
CNGC counter = CNG channel inhibition, counter-screen for NPY-Y1 potentiators; shares compounds with NPY1 pot ag; HEK293-CNG parental, isoproterenol cAMP, membrane potential fluorescence; inhibition, % at 3.6 µM; 280 compounds, 42% hits; AID 1704;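 active = inhibition above the mean of stimulated solvent-only control wells plus 3 SD, cut at about 22% in these data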
A number is an active result; i = inactive; nt = no result given. Rows were chosen to be rich in hits. Some 1.8% of all compounds tested hit in one or more screens of this group. Rule as the data show it, unless noted: active = inhibition above about 17%; inactive = the rest.

SMILES	NPY2 pot ag	NPY1 pot ag	NPY Y2 blocker	NPY Y1 blocker	NPY1 antag conf	NPY-Y2 antag ct	others
CO/N=C/C(=N\Nc1ccccc1)C(=O)c1ccccc1	i	i	nt	i	nt	nt
CC(=O)OC1COC(OC2C(O)C(C)OC(OC3C(OC4CCC5(C)C(CCC6(C)C5CC=C5C7CC(C)(C)CCC7(C(=O)O)CCC56C)C4(C)CO)OCC(O)C3O)C2O)C(O)C1OC(C)=O (configuration not stated)	i	60.2	nt	23.1	22.3	i	NPY-Y1 pot conf=83.4;NPY-Y2 counter=67.9;NPY-Y1 ag=57.6;NPY-Y2 ag=61.6;CNGC counter=47.3
CC(C)Oc1cccc(C(=O)C2CCCN(Cc3cccn3-c3ccccn3)C2)c1 (configuration not stated)	i	i	nt	49	44	40
Cc1ccc(-c2nnc(N3CCC(C)CC3)c3ccccc23)cc1	i	i	nt	29	i	i
CCCCCCC(=O)Nc1c2c(nc3ccccc13)N(C)CC2	i	i	i	24	i	i
CCOC(=O)c1cnc(SCCc2ccccc2)nc1N	i	i	i	21	i	i
CC(C)C(=O)c1ccc(O)c(O)c1	i	i	nt	nt	nt	nt
Cc1ccc(CNC(=O)COC(=O)c2ccc(Cl)c(N)c2)cc1	i	i	i	i	nt	nt
Clc1ccc(C[n+]2cc(-c3ccccc3)n3c2CCCCC3)c(Cl)c1	i	i	nt	50	33	22
O=C(Nc1ccccc1N1CCN(c2ccccc2)CC1)c1ccccc1	i	i	nt	41	34	20
COc1cc(/C=N/N=C(/N)c2nonc2N)cc(Br)c1OCc1cccc(C)c1	i	i	i	21	i	i
Cc1cc(=O)n2c(C(=O)Nc3ccc(C(=O)OC(C)C)cc3)c(C(=O)Nc3ccccc3)sc2n1	i	i	nt	25	35	29
COc1ccccc1CNc1cc(CSc2ccc(Cl)cc2)nc(C)n1	i	i	i	i	nt	nt
Oc1cccc(-c2nc3c4c(ncn3n2)-c2ccccc2CC42CCCC2)c1	i	i	i	i	nt	nt
Cc1ccc(-n2cc(CNCCc3ncc(C)[nH]3)c(-c3ccc(F)cc3)n2)cc1	i	i	nt	27	i	25
O=Cc1cc2ccccc2nc1SCc1ccc(Cl)cc1	i	i	i	26	i	i
O=C(NCCC1=CCCCC1)c1cc(-c2ccncc2)nc2ccccc12	i	i	nt	27	27	23
CCCCOC(=O)Cn1c(=N)n(CCC)c2ccccc21	i	i	i	39.6	i	i
Cc1ccc(-c2c[n+](CC(=O)c3ccc(Br)cc3)c3n2CCCCC3)cc1	i	i	nt	35	52	31
O=C(C1=NNCC1c1ccccc1)C1CO1 (configuration not stated)	i	i	i	i	nt	nt
CC1CCC(C(C)C)C(OCC(O)CN2CCCC(C)C2)C1 (configuration not stated)	i	47.3	nt	28.5	26.8	21.3	NPY-Y1 pot conf=i;NPY-Y2 counter=i;NPY-Y1 ag=i;NPY-Y2 ag=13.8;CNGC counter=i
CN1CCN(c2nc(-c3ccccc3)c3cc(Cl)ccc3n2)CC1	i	i	i	i	nt	nt
C=CCSC1=N/C(=C/c2ccsc2)C(=O)N1c1ccccc1	i	i	i	i	nt	nt
COc1ccc(Br)cc1CN(C)CC(=O)NCCc1ccccc1	i	i	nt	i	nt	nt
O=C1c2cccc3c(N4CCCCC4)ccc(c23)C(=O)N1c1ccc(O)cc1	i	i	nt	22	i	20
SMILES	NPY2 pot ag	NPY1 pot ag	NPY Y2 blocker	NPY Y1 blocker	NPY1 antag conf	NPY-Y2 antag ct	others
CS(=O)(=O)c1nc(-c2ccc(Br)cc2)cc(-c2ccccc2)c1C#N	i	i	i	i	nt	nt
O=C(O)c1ccc(COCC(F)(F)C(F)F)o1	i	i	i	i	nt	nt
Cc1ccc(N=Cc2c(O)n(-c3cc(Cl)ccc3N3CCOCC3)c(=O)c3ccccc23)cc1C	i	i	i	22	i	27
COC(=O)c1c(NC(=O)CSc2nnnn2-c2ccccc2)sc2c1CCC(C)C2 (configuration not stated)	i	i	i	20	i	i
CC1=CC(C)(C)n2c(O)c(N=N)c3cc(C)cc1c32	i	i	i	22.7	i	21.6
CC(=O)Nc1ccccc1-c1nc2ccccc2nc1OCC(=O)c1ccc2ccccc2c1	i	i	i	21	i	i
COc1cccc(NC(=O)C(c2ccccc2)N2CCNC(=O)C2)c1 (configuration not stated)	i	i	nt	i	nt	nt
CCCCN(C)CCCNC(=O)c1cn(CC)c2ccc(S(=O)(=O)N3CCc4ccccc4C3)cc2c1=O	i	i	nt	i	nt	nt
CCN(CC)CCCN1C(=O)C(=O)/C(=C(/O)c2cnn(-c3ccccc3)c2C)C1c1ccncc1 (configuration not stated)	i	i	i	i	nt	nt
COc1ccc(C(=O)C2CCCN(Cc3cccn3-c3ccccn3)C2)cc1F (configuration not stated)	45	55	nt	22	i	i
COc1cccc(NC(=O)COC(=O)c2c3c(nc4ccccc24)CCC(C)C3)c1 (configuration not stated)	i	i	i	31	i	i
CC(=O)NC(C)CCc1ccccc1 (configuration not stated)	i	i	nt	nt	nt	nt
Cc1nn(Cc2ccccc2)c(C)c1NC(=O)CSc1n[nH]c(C)c1[N+](=O)[O-]	i	i	i	i	nt	nt
Cc1cccc2cc(CN(Cc3ccccc3)C(=S)NCCCN(C)C)c(=O)[nH]c12	i	i	nt	28	i	i
CCOc1cc(-c2noc(N)c2C(=O)OC)cc(OCC)c1OCC	i	i	i	22.2	i	i
CCCc1nccn1S(=O)(=O)c1cc(OC)ccc1OC	i	i	i	i	nt	nt

Source: PubChem (The Scripps Research Institute Molecular Screening Center)
